# In ChEMBL document CHEMBL3588833 (ACS Med Chem Lett, 2015):
# Activity calls are given as the source filed them.
# Tests used:
# [1] = biological target: T1, Sodium channel protein type 10 subunit alpha (Homo sapiens, UniProt Q9Y5Y9); experiment: Inhibition of human Nav1.8 expressed in HEK293 cells assessed as reduction in blue fluorescent signal by VSP-FRET assay; assay type: cell-based
# In short: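 hNav1.8 stably expressed in an in-house HEK293 line; membrane-potential VSP-FRET read-out; IC50 from at least three tests on three separate assay runs.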
# [2] = Solubility of the compound at pH 7.2; assay type: physicochemical; conditions: buffer
# [3] = Plasma clearance in rat at 5 mg/kg, po; assay type: ADME, organism-based
# [4] = biological target: T1, Sodium channel protein type 10 subunit alpha; experiment: Inhibition of human Nav1.8/beta1 expressed in HEK293 cells by manual patch clamp electrophysiology; assay type: cell-based
# In short: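 Recombinantly expressed human Nav1.8 with β1 subunit, recorded by manual whole-cell patch clamp electrophysiology. Inhibition was measured at the channel's V0.5 of inactivation, and IC50 values were derived from these recordings, with the number of determinations (n) reported per compound.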
# [5] = Intrinsic clearance in rat liver microsomes; assay type: ADME; conditions: read-out: CLH
# [6] = Intrinsic clearance in human liver microsomes; assay type: ADME; conditions: read-out: CLH
# [7] = Plasma clearance in rat at 2 mg/kg, iv; assay type: ADME, organism-based
# [8] = Tmax in rat at 5 mg/kg, po; assay type: ADME, organism-based; conditions: in vivo
# [9] = biological target: Sodium channel protein type 1 subunit alpha (Homo sapiens, UniProt P35498); experiment: Inhibition of human Nav1.1 expressed in HEK293 cells by IonWorks Quattro selectivity assay; assay type: cell-based
# Rattus norvegicus [10] = experiment: Antallodynic effect in Sprague-Dawley rat spinal nerve injury-induced neuropathic pain model at 10 or 30 mg/kg; assay type: functional, organism-based
# [11] = Half life in rat at 2 mg/kg, iv; assay type: ADME, organism-based; conditions: in vivo
# [12] = biological target: T2, Sodium channel protein type 2 subunit alpha (Homo sapiens, UniProt Q99250); experiment: Inhibition of human Nav1.2 expressed in SHSY5Y cells assessed as reduction in blue fluorescent signal by VSP-FRET assay; assay type: cell-based, SH-SY5Y
# [13] = Volume of distribution in rat at 2 mg/kg, iv; assay type: ADME, organism-based; conditions: in vivo
# [14] = Half life in rat at 5 mg/kg, po; assay type: ADME, organism-based; conditions: in vivo
# [15] = biological target: T3, Sodium channel protein type 9 subunit alpha (Homo sapiens, UniProt Q15858); experiment: Inhibition of human Nav1.7 expressed in HEK293 cells by IonWorks Quattro assay
# [16] = biological target: T2, Sodium channel protein type 2 subunit alpha; experiment: Inhibition of human Nav1.2 expressed in HEK293 cells by IonWorks Quattro selectivity assay; assay type: cell-based
# [17] = biological target: Sodium channel protein type 5 subunit alpha (Homo sapiens, UniProt Q14524); experiment: Inhibition of human Nav1.5 expressed in HEK293 cells by IonWorks Quattro selectivity assay; assay type: cell-based
# [18] = Oral bioavailability in rat at 5 mg/kg; assay type: ADME, organism-based; conditions: in vivo
# [19] = biological target: Voltage-gated inwardly rectifying potassium channel KCNH2 (Homo sapiens, UniProt Q12809)
# [20] = Inhibition of Voltage gated sodium channel-mediated TTX-R current in human DRG neurons by manual patch clamp electrophysiology; conditions: DRG neuron
# [21] = Inhibition of Voltage gated sodium channel-mediated TTX-r current in rat DRG neurons by manual patch clamp electrophysiology; conditions: DRG neuron
# [22] = Oral bioavailability in rat at 2 mg/kg; assay type: ADME, organism-based; conditions: in vivo
# [23] = Unbound plasma concentration in Sprague-Dawley rat at 40 mg/kg single dose; assay type: ADME, organism-based
# [24] = Half life in rat at 1 mg/kg, iv; assay type: ADME, organism-based; conditions: in vivo
# [25] = Plasma clearance in rat at 2 mg/kg, po; assay type: ADME, organism-based
# Rattus norvegicus [26] = experiment: Antallodynic effect in Sprague-Dawley rat tibial nerve transection-induced mechanical allodynia model assessed as 50% shift in paw withdrawal threshold in ipsilateral paw at 40 mg/kg, single dose after 1.5 hrs (reference value: 1.7 +/- 0.3 g); assay type: functional
# In short: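 Tibial nerve transection neuropathic pain model in rat; single dose of 40 mg/kg; 50% paw withdrawal threshold of ipsilateral hindpaw measured 1.5 h post-dose against pre-dose baseline; pregabalin 10 mg/kg as comparator; mean ± SEM, P < 0.05 significance.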
# [27] = Tmax in rat at 2 mg/kg, po; assay type: ADME, organism-based; conditions: in vivo
# Rattus norvegicus [28] = experiment: Toxicity in Sprague-Dawley rat assessed as effect on vertical or horizontal movement at 250 mg/kg, po single dose; assay type: organism-based; conditions: in vivo
# In short: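 Rats given a single oral dose of 250 mg/kg; horizontal and vertical locomotor movements compared with vehicle-treated controls.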
# [29] = Plasma clearance in rat at 1 mg/kg, iv; assay type: ADME, organism-based
# [30] = Volume of distribution in rat at 1 mg/kg, iv; assay type: ADME, organism-based; conditions: in vivo
# [31] = Tmax in rat at 3 mg/kg, po; assay type: ADME, organism-based; conditions: in vivo
# [32] = Half life in rat at 3 mg/kg, po; assay type: ADME, organism-based; conditions: in vivo
# [33] = Plasma clearance in rat at 3 mg/kg, po; assay type: ADME, organism-based
# Rattus norvegicus [34] = experiment: Antallodynic effect in Sprague-Dawley rat tibial nerve transection-induced mechanical allodynia model assessed as 50% shift in paw withdrawal threshold in ipsilateral paw at 10 mg/kg, single dose after 1.5 hrs (reference value: 1.7 +/- 0.2 g); assay type: functional
# In short: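 Rat tibial nerve transection neuropathic pain model; mechanical allodynia read as 50% paw withdrawal threshold (g) of the ipsilateral hindpaw. The threshold is taken at baseline and again 1.5 h after a single dose. Data are given as mean ± SEM, with significance set at P < 0.05.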
# [35] = biological target: T3, Sodium channel protein type 9 subunit alpha; experiment: Inhibition of human Nav1.7 expressed in SHSY5Y cells by FRET assay; assay type: cell-based, SH-SY5Y
# [36] = biological target: Sodium channel protein type 3 subunit alpha (Homo sapiens, UniProt Q9NY46); experiment: Inhibition of human Nav1.3 expressed in SHSY5Y cells by IonWorks Quattro selectivity assay; assay type: cell-based, SH-SY5Y
# [37] = Oral bioavailability in dog at 0.25 mg/kg; assay type: ADME, organism-based, Canis lupus familiaris; conditions: in vivo
# [38] = biological target: T2, Sodium channel protein type 2 subunit alpha; experiment: Inhibition of human Nav1.2 expressed in SHSY5Y cells by IonWorks Quattro selectivity assay; assay type: cell-based, SH-SY5Y
# [39] = Tmax in dog at 0.25 mg/kg, po; assay type: ADME, organism-based, Canis lupus familiaris; conditions: in vivo
# [40] = Plasma clearance in dog at 0.25 mg/kg, po; assay type: ADME, organism-based, Canis lupus familiaris
# [41] = Plasma clearance in dog at 0.1 mg/kg, iv; assay type: ADME, organism-based, Canis lupus familiaris
# [42] = Half life in dog at 0.1 mg/kg, iv; assay type: ADME, organism-based, Canis lupus familiaris; conditions: in vivo
# [43] = Volume of distribution in dog at 0.1 mg/kg, iv; assay type: ADME, organism-based, Canis lupus familiaris; conditions: in vivo
# T3 sequence (Q15858 whole entry): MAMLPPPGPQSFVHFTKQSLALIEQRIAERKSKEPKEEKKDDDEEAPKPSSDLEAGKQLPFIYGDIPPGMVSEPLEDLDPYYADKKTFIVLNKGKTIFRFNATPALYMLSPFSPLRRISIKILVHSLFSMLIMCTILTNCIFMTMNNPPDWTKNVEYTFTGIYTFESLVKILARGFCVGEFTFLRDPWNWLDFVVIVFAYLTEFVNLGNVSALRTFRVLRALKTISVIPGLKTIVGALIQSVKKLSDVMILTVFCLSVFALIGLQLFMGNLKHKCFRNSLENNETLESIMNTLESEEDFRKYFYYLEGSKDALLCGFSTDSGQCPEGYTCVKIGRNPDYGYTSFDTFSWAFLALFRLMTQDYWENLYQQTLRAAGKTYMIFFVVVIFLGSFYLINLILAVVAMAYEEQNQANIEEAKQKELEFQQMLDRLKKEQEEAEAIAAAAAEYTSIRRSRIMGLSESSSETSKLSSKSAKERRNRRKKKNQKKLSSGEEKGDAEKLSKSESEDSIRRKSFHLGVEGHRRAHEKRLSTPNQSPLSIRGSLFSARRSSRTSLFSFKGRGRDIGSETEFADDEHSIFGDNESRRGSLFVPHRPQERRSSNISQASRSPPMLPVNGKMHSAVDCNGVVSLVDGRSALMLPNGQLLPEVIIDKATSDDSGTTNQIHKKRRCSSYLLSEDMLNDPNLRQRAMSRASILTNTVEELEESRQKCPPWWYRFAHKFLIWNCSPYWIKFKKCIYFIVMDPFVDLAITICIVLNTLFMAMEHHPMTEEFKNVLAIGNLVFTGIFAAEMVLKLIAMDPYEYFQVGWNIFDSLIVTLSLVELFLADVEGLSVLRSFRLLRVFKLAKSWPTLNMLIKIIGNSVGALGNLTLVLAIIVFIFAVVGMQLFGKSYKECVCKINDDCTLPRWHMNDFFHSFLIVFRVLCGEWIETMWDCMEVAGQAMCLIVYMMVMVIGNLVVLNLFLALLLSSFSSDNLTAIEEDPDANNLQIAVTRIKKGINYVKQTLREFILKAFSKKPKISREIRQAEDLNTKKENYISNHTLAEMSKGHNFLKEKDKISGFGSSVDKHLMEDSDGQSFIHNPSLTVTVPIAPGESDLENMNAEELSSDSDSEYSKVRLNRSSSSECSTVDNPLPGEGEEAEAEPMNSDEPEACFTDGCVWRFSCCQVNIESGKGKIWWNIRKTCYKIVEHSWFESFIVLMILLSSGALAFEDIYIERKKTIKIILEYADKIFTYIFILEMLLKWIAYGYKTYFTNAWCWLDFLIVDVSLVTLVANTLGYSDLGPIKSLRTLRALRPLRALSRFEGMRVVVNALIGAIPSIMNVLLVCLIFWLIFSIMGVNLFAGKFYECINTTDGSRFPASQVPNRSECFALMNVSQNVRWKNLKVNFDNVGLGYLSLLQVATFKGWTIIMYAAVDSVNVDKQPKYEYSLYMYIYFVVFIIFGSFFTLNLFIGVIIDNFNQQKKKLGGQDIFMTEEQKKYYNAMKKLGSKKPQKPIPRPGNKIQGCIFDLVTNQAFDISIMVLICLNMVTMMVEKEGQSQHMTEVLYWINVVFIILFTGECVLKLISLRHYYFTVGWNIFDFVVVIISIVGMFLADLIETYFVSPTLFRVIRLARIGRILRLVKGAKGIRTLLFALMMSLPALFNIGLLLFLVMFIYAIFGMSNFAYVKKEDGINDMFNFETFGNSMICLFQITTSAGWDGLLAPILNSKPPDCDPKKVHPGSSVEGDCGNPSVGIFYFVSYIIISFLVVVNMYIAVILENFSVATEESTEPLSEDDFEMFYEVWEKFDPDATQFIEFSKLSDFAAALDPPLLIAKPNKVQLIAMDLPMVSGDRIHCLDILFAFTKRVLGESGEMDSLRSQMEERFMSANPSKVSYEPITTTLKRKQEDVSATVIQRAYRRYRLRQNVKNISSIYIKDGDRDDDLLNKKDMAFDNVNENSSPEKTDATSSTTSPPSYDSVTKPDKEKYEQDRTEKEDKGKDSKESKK
# T1 sequence (Q9Y5Y9 whole entry): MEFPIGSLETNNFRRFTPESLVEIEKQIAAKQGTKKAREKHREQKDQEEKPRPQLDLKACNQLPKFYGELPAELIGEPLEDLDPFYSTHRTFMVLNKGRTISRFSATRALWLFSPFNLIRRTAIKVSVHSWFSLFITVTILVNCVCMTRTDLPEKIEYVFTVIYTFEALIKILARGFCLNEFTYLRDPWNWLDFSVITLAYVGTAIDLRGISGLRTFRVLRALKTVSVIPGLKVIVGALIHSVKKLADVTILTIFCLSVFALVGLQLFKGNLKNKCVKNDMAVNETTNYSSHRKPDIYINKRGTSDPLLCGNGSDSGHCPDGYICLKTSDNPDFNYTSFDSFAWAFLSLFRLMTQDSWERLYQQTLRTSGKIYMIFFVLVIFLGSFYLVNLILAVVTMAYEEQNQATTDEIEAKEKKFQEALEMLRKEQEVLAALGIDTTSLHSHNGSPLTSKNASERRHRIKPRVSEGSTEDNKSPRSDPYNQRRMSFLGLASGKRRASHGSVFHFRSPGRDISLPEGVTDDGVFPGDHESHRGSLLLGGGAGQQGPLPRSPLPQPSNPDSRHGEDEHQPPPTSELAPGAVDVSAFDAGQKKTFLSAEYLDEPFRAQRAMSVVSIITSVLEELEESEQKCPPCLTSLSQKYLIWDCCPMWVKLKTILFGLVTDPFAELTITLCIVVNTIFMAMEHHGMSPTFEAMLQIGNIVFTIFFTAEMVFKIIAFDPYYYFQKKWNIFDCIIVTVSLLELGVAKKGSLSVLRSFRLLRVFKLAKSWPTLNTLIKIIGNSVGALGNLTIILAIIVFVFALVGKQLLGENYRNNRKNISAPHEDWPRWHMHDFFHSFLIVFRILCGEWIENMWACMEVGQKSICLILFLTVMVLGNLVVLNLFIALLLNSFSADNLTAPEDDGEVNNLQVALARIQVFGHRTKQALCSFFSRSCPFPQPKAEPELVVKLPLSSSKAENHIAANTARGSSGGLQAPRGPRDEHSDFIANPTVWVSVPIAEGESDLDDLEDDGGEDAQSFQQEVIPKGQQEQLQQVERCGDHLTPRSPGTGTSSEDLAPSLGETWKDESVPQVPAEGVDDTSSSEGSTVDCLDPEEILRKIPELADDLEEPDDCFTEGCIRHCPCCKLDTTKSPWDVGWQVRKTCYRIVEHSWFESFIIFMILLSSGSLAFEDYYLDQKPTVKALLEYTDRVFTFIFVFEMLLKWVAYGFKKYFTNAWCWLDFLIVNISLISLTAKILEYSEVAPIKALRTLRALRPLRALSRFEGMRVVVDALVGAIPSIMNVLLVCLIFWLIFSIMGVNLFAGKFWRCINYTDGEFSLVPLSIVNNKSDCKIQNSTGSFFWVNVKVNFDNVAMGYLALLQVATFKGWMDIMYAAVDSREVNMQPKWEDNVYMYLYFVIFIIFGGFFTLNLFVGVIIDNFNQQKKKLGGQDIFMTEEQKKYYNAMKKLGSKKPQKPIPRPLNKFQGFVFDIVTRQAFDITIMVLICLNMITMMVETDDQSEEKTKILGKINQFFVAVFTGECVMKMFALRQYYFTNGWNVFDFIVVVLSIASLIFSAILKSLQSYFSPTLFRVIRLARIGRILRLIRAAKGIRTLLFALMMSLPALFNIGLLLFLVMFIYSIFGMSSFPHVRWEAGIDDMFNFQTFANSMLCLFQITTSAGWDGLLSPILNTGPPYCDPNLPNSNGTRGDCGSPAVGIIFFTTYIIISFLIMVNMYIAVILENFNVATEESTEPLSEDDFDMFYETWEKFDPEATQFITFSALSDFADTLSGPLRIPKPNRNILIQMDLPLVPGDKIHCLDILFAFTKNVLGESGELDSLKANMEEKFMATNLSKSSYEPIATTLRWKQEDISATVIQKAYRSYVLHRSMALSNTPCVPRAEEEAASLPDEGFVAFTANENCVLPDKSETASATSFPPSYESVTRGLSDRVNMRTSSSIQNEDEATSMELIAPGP
# Sequence of Voltage-gated inwardly rectifying potassium channel KCNH2 (Q12809 whole entry): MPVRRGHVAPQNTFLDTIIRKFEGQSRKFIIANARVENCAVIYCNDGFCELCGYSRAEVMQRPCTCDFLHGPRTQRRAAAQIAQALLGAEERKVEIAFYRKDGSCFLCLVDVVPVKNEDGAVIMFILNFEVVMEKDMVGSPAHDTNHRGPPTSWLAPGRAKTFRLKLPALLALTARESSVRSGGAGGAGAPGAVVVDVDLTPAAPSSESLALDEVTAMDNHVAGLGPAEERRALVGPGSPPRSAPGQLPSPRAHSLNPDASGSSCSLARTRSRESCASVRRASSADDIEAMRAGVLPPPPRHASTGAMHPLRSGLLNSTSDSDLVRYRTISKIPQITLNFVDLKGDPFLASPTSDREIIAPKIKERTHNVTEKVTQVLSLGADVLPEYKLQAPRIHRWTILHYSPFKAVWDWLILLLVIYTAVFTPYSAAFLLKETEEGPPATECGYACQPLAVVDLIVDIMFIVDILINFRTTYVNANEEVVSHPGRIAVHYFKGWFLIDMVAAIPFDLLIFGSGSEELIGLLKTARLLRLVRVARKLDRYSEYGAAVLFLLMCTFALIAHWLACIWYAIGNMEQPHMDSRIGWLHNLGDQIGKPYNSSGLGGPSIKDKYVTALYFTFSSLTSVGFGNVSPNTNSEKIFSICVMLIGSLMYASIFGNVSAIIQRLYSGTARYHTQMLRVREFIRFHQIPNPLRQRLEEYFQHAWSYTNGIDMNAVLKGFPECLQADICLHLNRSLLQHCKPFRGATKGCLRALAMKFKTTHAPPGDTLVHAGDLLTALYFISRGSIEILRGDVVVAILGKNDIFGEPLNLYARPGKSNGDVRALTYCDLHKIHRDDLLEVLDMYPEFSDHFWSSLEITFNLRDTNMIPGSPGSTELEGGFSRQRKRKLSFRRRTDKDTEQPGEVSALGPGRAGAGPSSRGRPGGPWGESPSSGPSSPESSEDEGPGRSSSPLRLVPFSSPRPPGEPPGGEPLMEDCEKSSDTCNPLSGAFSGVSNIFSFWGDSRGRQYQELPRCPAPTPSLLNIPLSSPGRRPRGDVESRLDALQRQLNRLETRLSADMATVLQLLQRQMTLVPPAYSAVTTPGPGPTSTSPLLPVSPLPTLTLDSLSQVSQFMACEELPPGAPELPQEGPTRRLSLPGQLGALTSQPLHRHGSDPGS
compound,measurement,setting,value
Cn1nccc1C(=O)Nc1ccc(-c2cc(Cl)cc(Cl)c2Cl)c(N)n1,IC50,[1],0.75 µM
same,solubility,[2],< 0.1 µg/mL
Cn1nccc1C(=O)Nc1ccc(-c2ccccc2OC(F)(F)F)c(N)n1,IC50,[1],2.4 µM
CNC(=O)c1ccc(-c2cc(Cl)cc(Cl)c2Cl)c(N)n1,CL/F,[3],13.3 mL/min/kg
same,IC50,[4],0.19 µM
same,microsomal CLint,[5],< 9 µL/min/mg
same,microsomal CLint,[6],7.1 µL/min/mg
same,clearance,[7],11.7 mL/min/kg
same,Tmax,[8],1 h
same,IC50,[9],13 µM
same,Activity,Rattus norvegicus [10],Active
same,half-life,[11],4 h
same,IC50,[1],2.6 µM
same,IC50,[12],14 µM
same,Vd,[13],3 L/kg
same,half-life,[14],4.6 h
same,IC50,[15],19 µM
same,IC50,[16],12.8 µM
same,IC50,[17],9 µM
same,bioavailability,[18],91%
same,IC50,[19],30 µM
same,IC50,[20],0.31 µM
same,IC50,[21],0.44 µM
Cn1nccc1C(=O)Nc1ccc(-c2ccccc2Cl)c(N)n1,IC50,[1],4.9 µM
COc1ccc(Cl)c(-c2ccc(NC(=O)c3ccnn3C)nc2N)c1 [PF-04531083],bioavailability,[22],59%
same,IC50,[4],0.19 µM
same,fraction unbound,[23],0.2
same,half-life,[24],3.9 h
same,IC50,[9],37 µM
same,CL/F,[25],11.4 mL/min/kg
same,IC50,[1],0.7 µM
same,Activity,Rattus norvegicus [26],7.3 g
same,Tmax,[27],1.3 h
same,IC50,[15],36 µM
same,IC50,[17],37 µM
same,Activity,Rattus norvegicus [28],Non-toxic
same,clearance,[29],6.7 mL/min/kg
same,Vd,[30],2.25 L/kg
same,IC50,[20],0.2 µM
same,IC50,[21],0.54 µM
Cn1nccc1C(=O)Nc1ccc(-c2ccc(F)cc2Cl)c(N)n1,IC50,[1],> 31 µM
CNC(=O)c1ccc(-c2ccccc2Cl)c(N)n1,IC50,[1],> 32 µM
CNC(=O)c1ccc(-c2cccc(Cl)c2)c(N)n1,IC50,[1],> 32 µM
CNC(=O)c1ccc(-c2cc(Cl)cc(Cl)c2)c(N)n1,IC50,[1],> 32 µM
CNC(=O)c1ccc(-c2ccc(Cl)cc2)c(N)n1,IC50,[1],> 32 µM
CC(=O)Nc1ccc(-c2cc(Cl)cc(Cl)c2Cl)c(N)n1,microsomal CLint,[5],29 µL/min/mg
same,microsomal CLint,[6],41 µL/min/mg
same,IC50,[1],0.16 µM
same,IC50,[12],3.5 µM
same,Tmax,[31],0.75 h
same,half-life,[32],4.1 h
same,CL/F,[33],204 mL/min/kg
COc1ccc(Cl)c(-c2ccc(NC(=O)c3conc3C)nc2N)c1,IC50,[1],0.5 µM
Cn1nccc1C(=O)Nc1ccc(-c2cc(Cl)ccc2Cl)c(N)n1,IC50,[1],0.92 µM
COc1ccc(Cl)cc1-c1ccc(NC(=O)c2ccnn2C)nc1N,IC50,[1],7.4 µM
CC(C)C[C@H](CN)CC(=O)O [PREGABALIN],Activity,Rattus norvegicus [34],5.8 g
Cc1nocc1C(=O)Nc1ccc(-c2cc(Cl)cc(Cl)c2Cl)c(N)n1,solubility,[2],< 0.1 µg/mL
Nc1nnc(-c2cccc(Cl)c2Cl)c(N)n1 [LAMOTRIGINE],IC50,[1],98 µM
same,IC50,[12],17 µM
Cc1nocc1C(=O)Nc1ccc(-c2ccccc2OC(F)(F)F)c(N)n1,IC50,[4],0.26 µM
same,IC50,[35],10 µM
same,IC50,[36],10 µM
same,bioavailability,[37],63%
same,IC50,[38],10 µM
same,Tmax,[39],3.5 h
same,IC50,[1],0.53 µM
same,Activity,Rattus norvegicus [26],Active
same,CL/F,[40],10 mL/min/kg
same,clearance,[41],6.2 mL/min/kg
same,IC50,[19],> 30 µM
same,half-life,[42],9.7 h
same,IC50,[21],0.33 µM
same,Vd,[43],5.3 L/kg
CNC(=O)c1ccc(-c2cc(Cl)ccc2Cl)c(N)n1,IC50,[1],12 µM
CNC(=O)c1cnc(N)c(-c2cc(Cl)cc(Cl)c2Cl)c1,IC50,[1],24 µM
same,IC50,[12],6.9 µM
COc1ccc(Cl)c(-c2ccc(NC(=O)C(C)C)nc2N)c1,IC50,[1],4 µM
